Key:
[1] = cited from earlier work
CYP3A4 = details: read-out: CYP3A4 inhibition IC50; in vitro; cited from earlier work
[2] = format: in vivo, human; details: atovaquone/proguanil 250/100 mg alone; N = 16; mean ± SD
Outline: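 Healthy CYP2C19 *1/*1 subjects (PCR-genotyped) in a crossover design; acid reducer given orally once daily for 6 days at the approved maximum dose, then co-dosed with oral atovaquone/proguanil. Plasma sampled to 48 h, urine in 0–8, 8–24 and 24–48 h intervals, both assayed by HPLC-MS/MS. Non-compartmental analysis: t½ = ln2/λz, CL/F = dose/AUCinf, fe = 48-h urinary proguanil/dose.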

[3] = proguanil alone, previous study; cited from earlier work
[4] = cited from earlier work; remark: listed apart in the source
CYP2C19 [5] = biological target: T1, CYP2C19 (Homo sapiens, UniProt P33261); format: in vivo; details: healthy CYP2C19 extensive metabolizers; 7 days of dosing
T1 sequence (P33261 whole entry): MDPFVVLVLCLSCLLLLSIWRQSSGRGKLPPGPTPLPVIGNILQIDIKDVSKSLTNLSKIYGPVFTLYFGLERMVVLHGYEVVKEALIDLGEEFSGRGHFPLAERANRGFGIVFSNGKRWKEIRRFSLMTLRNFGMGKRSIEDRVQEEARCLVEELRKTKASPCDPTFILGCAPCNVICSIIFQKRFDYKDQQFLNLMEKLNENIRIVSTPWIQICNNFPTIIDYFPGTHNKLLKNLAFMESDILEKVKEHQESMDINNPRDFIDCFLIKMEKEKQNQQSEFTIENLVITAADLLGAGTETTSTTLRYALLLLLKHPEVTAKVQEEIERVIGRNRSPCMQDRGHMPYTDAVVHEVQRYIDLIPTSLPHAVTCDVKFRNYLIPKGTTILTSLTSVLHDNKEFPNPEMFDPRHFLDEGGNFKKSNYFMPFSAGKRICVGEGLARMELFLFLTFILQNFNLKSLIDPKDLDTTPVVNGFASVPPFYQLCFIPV

[6] = at the therapeutic dose; cited from earlier work
CYP2C19 [7] = biological target: T1, CYP2C19; details: read-out: CYP2C19 half-maximum inhibitory concentration (IC50); in vitro; cited from earlier work

Question: For `O=C1C(O)=C([C@H]2CC[C@H](c3ccc(Cl)cc3)CC2)C(=O)c2ccccc21` [Atovaquone, atovaquone], which “Excreted unchanged in the feces” value [1] is on record?
Answer: ≥ 94%

Question: With `CC1(C)N=C(N)N=C(N)N1c1ccc(Cl)cc1` [Cycloguanil, cycloguanil] as the compound, how does the “Metabolic ratio (AUCinf of cycloguanil to AUCinf of proguanil)” value [2] read?
Answer: 0.35

Question: What about the “Metabolic ratio (cycloguanil-to-proguanil ratio)” value [3] of the same compound?
Answer: 0.84

Question: With `[H]/N=C(\N/C(=N/[H])Nc1ccc(Cl)cc1)NC(C)C` [Proguanil, proguanil] as the compound, how does the “Fraction of the dose renally excreted” value [1] read?
Answer: 40–60%

Question: And the “Biopharmaceutical Classification System (BCS) class” value [4]?
Answer: class III

Question: With `Cc1nc2c(O[C@H]3CCOc4cc(F)cc(F)c43)cc(C(=O)N(C)C)cc2[nH]1` [Tegoprazan, tegoprazan] as the compound, how does the “Effect on CYP2C19 activity (conclusion from proguanil PK)” value (CYP2C19 [5]) read?
Answer: neither an inhibitor nor an inducer of CYP2C19

Question: What about the “Unbound Cmax” value [6] of the same compound?
Answer: approximately 1.3 µM

Question: Which results are given for `CNCc1cc(-c2ccccc2F)n(S(=O)(=O)c2cccnc2)c1` [Vonoprazan, vonoprazan]?
Answer: Unbound maximum plasma concentration (Cmax) [6]: approximately 0.01 µM; IC50 (CYP2C19 [7]): 13 µM

Question: For `Cc1c(OCC(F)(F)F)ccnc1C[S+]([O-])c1nc2ccccc2[nH]1` (stereo not drawn) [lansoprazole], which “Biopharmaceutical Classification System (BCS) class” value [4] is on record?
Answer: class II

Question: With `COc1ccc2[nH]c([S+]([O-])Cc3ncc(C)c(OC)c3C)nc2c1` (stereo not drawn) [omeprazole] as the compound, how does the “Biopharmaceutical Classification System (BCS) class” value [4] read?
Answer: class II
